Bioassay records deposited in PubChem BioAssay by several laboratories.
STAT1 act = STAT1 signaling activation; NIH 3T3 STAT1-luciferase reporter, IFN-gamma, luminescence; 100% = IFN-gamma alone, no compound; activation (% of control), % at 5.5 µM; 200,000 tested, 2.6% active; AID 932;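 active means activation above the screen-wide mean activation plus 3 SD, cut at about 130% in these data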;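 further: raw ratio to IFN-gamma control signal so 100% means no change and 0% no light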
APP 5'UTR act = APP 5'UTR luciferase reporter activation. SH-SY5Y APP 5'UTR luciferase reporter, luminescence; zero percent = DMSO vehicle wells. activation, % at 2 µM. 190,000 tested, 1% active. AID 1276;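 active means activation above a set limit, based on mean plus 3 SD of controls, cut at about 140% in these data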
STAT3 activator = STAT3 signaling activation; U3A cells, IL-6 STAT3-luciferase reporter, luminescence; 100% = signal with IL-6 EC80 alone; activation (% of control), % at 5.6 µM; 190,000 tested, 0.91% active;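 active means activation above the screen-wide mean of compound activation plus 3 SD, cut at about 130% in these data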;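 further: 0% = background luminescence of wells with medium and substrate only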
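Test system: Human STAT1-deficient U3A cells with stable STAT3-luciferase reporter | Also added: Interleukin-6, 33 ng/mL | Timing: Compound pre-incubation 1 h before IL-6, then 6 h stimulation at 37 °C | Technique: Luciferase reporter luminescence | Read-out: Percent of IL-6-only median luminescence | Benchmarks: IL-6-only wells as 100% reference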
NF-kB neuron act = raises NF-kB expression in human neuronal cells; fold change at 12.5 µM; NF-kB reporter expression; active compounds read high; 190,000 tested, 1.6% active; AID 1239; in the data active means fold change above about 3.3
STAT1 blocker = reduces IFN-gamma driven STAT1 reporter signal | inhibition, % at 5.5 µM | NIH 3T3 STAT1-luciferase reporter, luminescence | 200,000 tested, 0.35% active;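 active means inhibition above a set limit, the mean inhibition across all tested compounds plus 3 SD, cut at about 34% in these data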;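 further: 0% = IFN-gamma with DMSO and 100% = IFN-gamma with 300 µM nifuroxazide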
STAT3 blocker = STAT3 signaling inhibition; inhibition, % at 5.5 µM; AID 862; 190,000 tested, 0.89% active; U3A cells, IL-6 STAT3-luciferase reporter, luminescence; host cell line lacks STAT1;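 active means inhibition above the mean inhibition across all screened compounds plus 3 SD, cut at about 44% in these data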;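 further: 0% = DMSO only wells and 100% = 100 µM nifuroxazide control wells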
Starred values were filed as active, the others as inactive. An excerpt weighted towards active compounds, which were near 5.1% of everything screened.

Results for Cc1ccc2nc(-c3ccc(NS(=O)(=O)c4ccccc4)cc3)sc2c1 ?
STAT1 act: 110; APP 5'UTR act: 1; STAT3 activator: 97; NF-kB neuron act: 1.3; STAT1 blocker: -12; STAT3 blocker: 3

What do the screens show for `NC(=O)CSc1nnc(Cn2cnc3ccccc32)o1`?
STAT1 act: 91; APP 5'UTR act: 1; STAT3 activator: 99; NF-kB neuron act: 1.4; STAT1 blocker: 8; STAT3 blocker: 7

What do the screens show for `C/C(=C/C(=O)Nc1cccc(F)c1)N1CCCC1`?
STAT1 act: 95; APP 5'UTR act: 7; STAT3 activator: 102; NF-kB neuron act: 2; STAT1 blocker: 3; STAT3 blocker: 0

Results for COC(=O)c1cc(-c2c(C)nn(-c3ccccc3)c2C)n[nH]1 ?
STAT1 act: 95; APP 5'UTR act: 2; STAT3 activator: 94; NF-kB neuron act: 5.9*; STAT1 blocker: 12; STAT3 blocker: 10

What do the screens show for `Cc1cc(Cl)ccc1Nc1ncccc1C(N)=O`?
STAT1 act: 130*; APP 5'UTR act: 41; STAT3 activator: 105; NF-kB neuron act: 2.1; STAT1 blocker: -34; STAT3 blocker: -3

What do the screens show for `O=C(Nc1nnc(Cc2ccc([N+](=O)[O-])cc2)s1)Nc1ccccc1F`?
STAT1 act: 101; APP 5'UTR act: -7; STAT3 activator: 83; NF-kB neuron act: 1; STAT1 blocker: -3; STAT3 blocker: 21

What do the screens show for `Cc1cccc(C(=O)Oc2ccc(/C=N/O)cc2)c1`?
STAT1 act: 135*; APP 5'UTR act: 149*; STAT3 activator: 105; NF-kB neuron act: 3.1; STAT1 blocker: -38; STAT3 blocker: -2

Results for O=C(O)/C=C/C(=O)Nc1ccccc1-c1ccccc1NC(=O)/C=C/C(=O)O ?
STAT1 act: 99; STAT3 activator: 104; NF-kB neuron act: 0.98; STAT1 blocker: 1; STAT3 blocker: -4

What do the screens show for `Cc1nn(-c2ccc(Cl)cc2)c(=O)c2ccccc12`?
STAT1 act: 128; APP 5'UTR act: 62; STAT3 activator: 134*; NF-kB neuron act: 2.7; STAT1 blocker: -33; STAT3 blocker: -31

Results for Fc1ccccc1CSCc1nc2ccccc2[nH]1 ?
STAT1 act: 131*; APP 5'UTR act: 18; STAT3 activator: 118; NF-kB neuron act: 2.3; STAT1 blocker: -34; STAT3 blocker: -18

How did O=C1CCCCC1Sc1nnc(Nc2ccccc2)s1 (configuration not stated) do in these assays?
STAT1 act: 144*; APP 5'UTR act: 58; STAT3 activator: 112; NF-kB neuron act: 3.1; STAT1 blocker: -49; STAT3 blocker: -12

Results for N/C(=N\OC(=O)c1ccco1)c1ccccc1 ?
STAT1 act: 143*; APP 5'UTR act: 142*; STAT3 activator: 89; NF-kB neuron act: 2.2; STAT1 blocker: -50; STAT3 blocker: 16

Results for O=C1C2C3C=CC(CC3)C2C(=O)N1/N=C/c1c[nH]c2ccccc12 (configuration not stated) ?
STAT1 act: 137*; APP 5'UTR act: 33; STAT3 activator: 100; NF-kB neuron act: 1.8; STAT1 blocker: -40; STAT3 blocker: 2

What do the screens show for `O=C(NC(=O)c1ccccc1)NC1(C(F)(F)F)OCCO1`?
STAT1 act: 135*; APP 5'UTR act: 97; STAT3 activator: 119; NF-kB neuron act: 4.2*; STAT1 blocker: -39; STAT3 blocker: -16

Results for Cc1cccc(/C(N)=N/OC(=O)COc2ccc(Cl)cc2)c1 ?
STAT1 act: 115; APP 5'UTR act: 9; STAT3 activator: 95; NF-kB neuron act: 1.4; STAT1 blocker: -16; STAT3 blocker: 10

How did CC(=O)Nc1nc2ccc(C(=O)NC3CCCCC3)cc2s1 do in these assays?
STAT1 act: 98; APP 5'UTR act: -3; STAT3 activator: 96; NF-kB neuron act: 1.3; STAT1 blocker: 2; STAT3 blocker: 7

What do the screens show for `Nc1ccc(-c2nc3ccc(-c4nc5ccccc5o4)cc3[nH]2)cc1`?
STAT1 act: 121; APP 5'UTR act: 41; STAT3 activator: 85; NF-kB neuron act: 1.3; STAT1 blocker: -23; STAT3 blocker: 21

What do the screens show for `COc1ccc(O)c(/C=N/n2c(-c3ccco3)csc2=Nc2cccnc2)c1`?
STAT1 act: 104; APP 5'UTR act: 1; STAT3 activator: 103; NF-kB neuron act: 0.96; STAT1 blocker: -4; STAT3 blocker: -5

Results for COc1ccccc1NC(=O)Nc1ccc2c(c1)OCCO2 ?
STAT1 act: 133*; STAT3 activator: 103; NF-kB neuron act: 2.1; STAT1 blocker: -32; STAT3 blocker: -1

What do the screens show for `CCN(CC)P(=O)(Nc1ccccc1Br)c1ccc(N(C)C)cc1NC(=O)c1ccco1` (configuration not stated)?
STAT1 act: 98; APP 5'UTR act: 7; STAT3 activator: 124; NF-kB neuron act: 1.1; STAT1 blocker: 1; STAT3 blocker: -28

How did CC(=O)c1sc(-c2ccc(Cl)cc2)nc1C do in these assays?
STAT1 act: 133*; APP 5'UTR act: 36; STAT3 activator: 92; NF-kB neuron act: 1.4; STAT1 blocker: -39; STAT3 blocker: 18

How did COc1cc(OC)c(OC)cc1/C=C1\CCC(C2CCCC2)C1=O (configuration not stated) do in these assays?
STAT1 act: 91; APP 5'UTR act: 8; STAT3 activator: 102; NF-kB neuron act: 1.3; STAT1 blocker: 8; STAT3 blocker: -1

Results for O=C1c2cccc3c(N4CCCCC4)ccc(c23)C(=O)N1CCO ?
STAT1 act: 131*; APP 5'UTR act: 59; STAT3 activator: 95; NF-kB neuron act: 1.6; STAT1 blocker: -35; STAT3 blocker: 12

What do the screens show for `Cc1ccc(S(=O)(=O)N(C)C)cc1NC(=S)NNC(=O)C(N)=O`?
STAT1 act: 93; APP 5'UTR act: -8; STAT3 activator: 101; NF-kB neuron act: 1.2; STAT1 blocker: 7; STAT3 blocker: 2

What do the screens show for `O=C(Nc1nccs1)c1sc2ccccc2c1Cl`?
STAT1 act: 106; APP 5'UTR act: 234*; STAT3 activator: 69; NF-kB neuron act: 7*; STAT1 blocker: -6; STAT3 blocker: 38

How did CCc1cc2c(=O)n(CC(C)C)cnc2s1 do in these assays?
STAT1 act: 128; APP 5'UTR act: 32; STAT3 activator: 110; NF-kB neuron act: 1.5; STAT1 blocker: -31; STAT3 blocker: -6

What do the screens show for `CC1CC1C(=O)OCC(=O)Nc1cccc([N+](=O)[O-])c1` (configuration not stated)?
STAT1 act: 97; APP 5'UTR act: -21; STAT3 activator: 94; NF-kB neuron act: 1.4; STAT1 blocker: 3; STAT3 blocker: 12

Results for c1ccc(C2=Nc3ccccc3OC2)cc1 ?
STAT1 act: 132*; APP 5'UTR act: 13; STAT3 activator: 100; NF-kB neuron act: 4.8*; STAT1 blocker: -35; STAT3 blocker: 7
